# Bioassay records from PubChem.
# Most compounds without a hit are left out; they make up all but 4% or so of the library.
# TAAR1 ag: human TAAR1 agonists, primary screen, Fluo-8 calcium fluorescence, CHO RD-HGA16 cells. vehicle wells 0%, saturating PEA agonist 100%. activation, % at 3 µM. 360,000 tested, 0.99% active. AID 624467, 2012;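 active = activation above the mean activation of all test compounds in the run plus 3 SD, cut at about 38% in these data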
#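 Test system: RD-HGA16 (CHO) cells co-expressing Gα16 and hTAAR1 / Benchmarks: DMSO vehicle as 0%, PEA at EC100 as 100% / Repeats: no replicates (n 1) / Measure: % activation from peak over basal fluorescence ratio, DMSO-to-PEA scaled / Timing: 17-24 h plating, Fluo-8 75 min 37 °C, 30 min RT / Technique: kinetic Fluo-8 calcium fluorescence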
# OX1R antag-1: OX1R (HCRTR1) antagonists, primary screen, fluorescence, CHO/OX1R cells, Fluo-8 calcium, orexin A; Orexin/Hypocretin receptor type 1 (Homo sapiens), O43613; 330,000 tested, 0.43% active; Fluo-8 calcium fluorescence; inhibition, % at 5 µM;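 active = inhibition above its plate's threshold, mean inhibition of all tested compounds on the plate plus 3 SD, cut at about 37% in these data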;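 also: 0% = orexin A challenge wells and 100% = SB-334867-A antagonist wells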
# CHO parental Ca: ATP-evoked calcium signal inhibitors, parental CHO, primary screen, counter-screen for OX1R antagonist project, cell-based, fluorescence, Fluo-8 calcium dye; parental CHO-K1, ATP-induced calcium, Fluo-8 fluorescence; inhibition, % at 5.6 µM; 330,000 tested, 0.63% active; AID 463079, 2010;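 active = inhibition above that plate's mean sample inhibition plus 3 SD, cut at about 26% in these data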;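 also: 0% = ATP-challenged DMSO wells and 100% = DMSO wells without ATP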
#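 Measured by: calcium-sensitive Fluo-8 fluorescence / Test system: CHO parental line / Controls: ATP-challenged DMSO wells low, unchallenged DMSO wells high / Measure: % inhibition / Compound: single nominal dose of 5.6 µM per compound / Replicates: single well per compound, no replicates / Reagent: ATP as calcium-mobilizing challenge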
# OX1R antag-2: antagonists of human orexin 1 receptor (OX1R). OX1R-expressing cells, FRET antagonist read-out. inhibition, % at 6.6 µM. 330,000 tested, 1.8% active. AID 485270, 2010; in the data active = inhibition mostly above about 38%, no sharp cut-off; inactive = mostly below about 40%;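 also: 0% = agonist challenge alone and 100% = reference antagonist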
# TAAR1 antag: human TAAR1 antagonists, primary screen, Fluo-8 calcium fluorescence, CHO RD-HGA16 cells; Trace amine-associated receptor 1 (Homo sapiens), Q96RJ0; antagonist; 360,000 tested, 1.5% active; inhibition, % at 3 µM;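 active = inhibition above a per-plate cutoff, the mean inhibition of test compounds on that plate plus 3 SD, cut at about 49% in these data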;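 also: 0% = DMSO plus EC80 beta-PEA response and 100% = DMSO alone without agonist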
#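 Assay system: CHO-derived RD-HGA16 cells stably expressing human TAAR1 plus Gα16. Timing: 140 s kinetic read after compound, 140 s after agonist. Technique: kinetic Fluo-8 calcium fluorescence measurement. Measure: % inhibition of agonist calcium response.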
# NTR1 ag: agonists of human NTR1, primary screen, imaging, U2OS cells, beta-arrestin-GFP, high content | Neurotensin receptor type 1 (Homo sapiens), P30989 | NTR1-U2OS beta-arrestin-GFP spot imaging, agonist mode | activation, % at 20 µM | 330,000 tested, 0.17% active | AID 493036, 2011;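 active = activation at or above 40% of the spot to cytoplasm intensity ratio, with at least 20 cells analyzed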;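 also: 0% = DMSO without peptide and 100% = 100 nM NTR1 peptide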
# Target sequence (P30989 whole entry, looked up): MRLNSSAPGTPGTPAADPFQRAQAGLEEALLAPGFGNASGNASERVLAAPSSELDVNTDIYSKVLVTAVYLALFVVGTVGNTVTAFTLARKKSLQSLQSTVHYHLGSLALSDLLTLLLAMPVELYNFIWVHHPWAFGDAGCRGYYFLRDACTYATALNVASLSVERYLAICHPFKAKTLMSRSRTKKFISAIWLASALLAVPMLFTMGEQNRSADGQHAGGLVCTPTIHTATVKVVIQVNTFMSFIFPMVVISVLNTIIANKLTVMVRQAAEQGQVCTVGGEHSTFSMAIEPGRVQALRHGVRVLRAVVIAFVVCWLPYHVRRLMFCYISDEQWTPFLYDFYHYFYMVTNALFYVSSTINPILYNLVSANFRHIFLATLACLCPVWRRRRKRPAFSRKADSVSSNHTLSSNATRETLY
# TAAR1 ag confirm: human TAAR1 agonists, retest of hits, confirmation, Fluo-8 calcium fluorescence, CHO RD-HGA16 cells | activation, % at 3 µM | scaled: DMSO 0%, maximal phenethylamine 100% | 2,400 tested, 82% active | shares compounds with TAAR1 ag;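 active = activation above a cutoff set at the run's mean compound activation plus 3 SD, cut at about 39% in these data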
# Ga16 nonsel ag: nonselective calcium mobilization agonists, CHO-Ga16 cells, counter-screen for hTAAR1 agonist project, cell-based, fluorescence, CHO-Ga16 parental line. activation, % at 3 µM. shares compounds with TAAR1 ag. 2,400 tested, 50% active. AID 651787, 2012. Fluo-8 calcium fluorescence; normalized to maximal ATP response, DMSO zero;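 active = activation above the run cutoff, the mean activation over all tested wells plus 3 SD, cut at about 12% in these data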;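 also: 0% = DMSO wells and 100% = maximal ATP response on the peak over basal ratio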
# TAAR1 desensitize: TAAR1 desensitization by agonist hits, confirmation, counter-screen for TAAR1 agonist project, cell-based, fluorescence, tachyphylaxis. shares compounds with TAAR1 ag. CHO RD-HGA16 hTAAR1, Fluo-8 calcium, beta-PEA response inhibition. inhibition, % at 3 µM. 2,400 tested, 46% active;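 active = inhibition above the run cutoff, the mean inhibition of all test compounds plus 3 SD, cut at about 49% in these data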;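 also: beta-PEA stimulus applied at its EC80; loss of beta-PEA calcium signal after compound pretreatment read as receptor desensitization; 0% = DMSO with beta-PEA at EC80 and 100% = DMSO alone without agonist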
# Ga16 antag count: inhibition of ATP-evoked calcium response in CHO-Ga16 cells, counter-screen for TAAR1 agonist project, cell-based, fluorescence; 2,400 tested, 39% active; shares compounds with TAAR1 ag; inhibition, % at 3 µM; CHO-Ga16 ATP-induced calcium, Fluo-8 fluorescence;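 active = inhibition above the plate's mean compound inhibition plus 3 SD, computed per plate, cut at about 22% in these data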;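 also: 0% = EC80 ATP with DMSO and 100% = DMSO wells without ATP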
# * = called active by the depositor; · = no result shown.
SMILES,TAAR1 ag,OX1R antag-1,CHO parental Ca,OX1R antag-2,TAAR1 antag,NTR1 ag,TAAR1 ag confirm,Ga16 nonsel ag,TAAR1 desensitize,Ga16 antag count
O=[N+]([O-])c1ccc(N2CCCCCC2)c2ncccc12,3,-9,-13,24,-8,7,·,·,·,·
CCCCCc1nc2c(c(=O)c3ccccc3n2C)c(=O)n1C1CCCCCC1,125*,-8,-15,19,85*,-1,122*,96*,93*,85*
C=CCOC(=O)N1Cc2ccccc2-n2nncc2C1,1,·,·,·,-7,·,·,·,·,·
Cc1cc(C)[n+](CCCC[n+]2c(C)cc(C)cc2C)c(C)c1,11,0,-5,28,-9,0,·,·,·,·
Clc1ccc(CCNCc2ccncc2)c(Cl)c1,74*,-15,-12,-5,52*,0,89*,5,71*,1
O=C1C2CC=CCC2C(=O)N1SC(Cl)(Cl)Cl (stereo not drawn),57*,·,·,·,54*,·,43*,26*,55*,49*
CCCCn1c(O)c(C(CC)=NCc2ccc(F)cc2)c(=O)[nH]c1=O,15,-16,-15,4,21,7,·,·,·,·
O=[N+]([O-])c1ccc(N2CCCCC2)c2ncccc12,0,-23,-6,44,3,1,·,·,·,·
COc1ccc(CCn2c(O)c(/C=N/N3CCOCC3)c(=O)[nH]c2=O)cc1OC,2,-30,-14,11,-15,1,·,·,·,·
COc1ccc(CNCCc2ccc(Cl)cc2)c(OC)c1OC,65*,-18,-18,11,-25,-1,76*,25*,39,9
CCC(=NCc1ccco1)c1c(O)n(C)c(=O)n(C)c1=O,21,12,-10,6,-15,0,·,·,·,·
COc1ccc(CNCCc2ccc(Cl)cc2Cl)cc1,5,-5,-7,4,-2,0,·,·,·,·
O=C(NCCN1CCC2(CC1)C(=O)NCN2c1ccccc1)c1cccc(F)c1,60*,·,·,·,74*,·,39*,21*,54*,31*
COc1cc(OC)c2c(c1)OCC1CON(C)C21 (stereo not drawn),2,2,-2,9,-12,-1,·,·,·,·
COc1ccc2[nH]c3c(c2c1)CCNC3,44*,-2,-11,2,-14,0,59*,0,27,5
C[C@]1(O)CCC2C3CC[C@H]4C[C@@H](OC(=O)[C@@H](N)CCCCN)CC[C@]4(C)C3CC[C@@]21C (stereo partly drawn),3,·,·,·,-2,·,·,·,·,·
CCc1ccc(N2C(=O)NC(=O)/C(=C\C=C\c3ccco3)C2=O)cc1,73*,-8,-3,18,42,31,67*,26*,69*,19
C/C=C1/CN2[C@@H]3C4CO[C@@H]3c3c([nH]c5cc(OC)ccc35)[C@@H]2CC14 (stereo partly drawn),0,-6,-15,4,10,-3,·,·,·,·
